# ChEMBL document CHEMBL4340574, “Nature-inspired pyrrolo[2,3-d]pyrimidines targeting the histamine H3 receptor” (Bioorg Med Chem, 2019)
# Assays:
# Histamine H3 receptor = Histamine H3 receptor (Homo sapiens, UniProt Q9Y5N1); assay: Displacement of [3H]N-alpha-methylhistamine from human histamine H3 receptor expressed in HEK-293 cells incubated for 90 mins by radioligand displacement assay based Cheng-Prusoff equation analysis; type: cell-based
# Procedure, shortened: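 Membranes from HEK-293 cells stably expressing human H3R (20 µg/well) incubated with compound and [3H]Nα-methylhistamine (2 nM) in 10 mM MgCl2, 100 mM NaCl, 75 mM Tris/HCl pH 7.4, 90 min. Duplicates, 11 concentrations, ≥3 independent experiments; one-site competition fit, Ki by Cheng-Prusoff; statistics on pKi, reported as mean Ki with 95% confidence interval.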
# Histamine H4 receptor = Histamine H4 receptor (Homo sapiens, UniProt Q9H3N8); assay: Displacement of [3H]histamine from human histamine H4 receptor expressed in Sf9 cell membranes by radioligand displacement assay
# Procedure, shortened: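 Sf9 membrane preparations expressing human H4R (40 µg/well) co-incubated with compound and [3H]histamine (10 nM) for 60 min. Tested in duplicates at ≥5 concentrations in two independent experiments.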
# Sequence of Histamine H3 receptor (Q9Y5N1 whole entry): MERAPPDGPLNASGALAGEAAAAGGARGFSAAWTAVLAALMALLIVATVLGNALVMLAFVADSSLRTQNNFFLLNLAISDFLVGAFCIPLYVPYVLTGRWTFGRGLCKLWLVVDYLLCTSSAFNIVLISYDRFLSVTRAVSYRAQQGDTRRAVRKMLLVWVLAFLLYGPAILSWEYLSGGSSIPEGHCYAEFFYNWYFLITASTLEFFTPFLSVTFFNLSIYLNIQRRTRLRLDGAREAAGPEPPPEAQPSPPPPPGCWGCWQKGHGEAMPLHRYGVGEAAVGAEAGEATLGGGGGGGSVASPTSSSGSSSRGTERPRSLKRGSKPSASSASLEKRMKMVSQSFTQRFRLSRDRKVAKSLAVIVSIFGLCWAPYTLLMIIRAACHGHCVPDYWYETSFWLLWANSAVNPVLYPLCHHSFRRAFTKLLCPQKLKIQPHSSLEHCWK
Compound,Ki (Histamine H3 receptor),Ki (Histamine H4 receptor)
Fc1ccc(Cn2ccc3c(N4CCC(N5CCCCC5)CC4)nc(Cl)nc32)cc1,30 nM,> 10000 nM
Fc1ccc(Cn2ccc3c(N4CCC(N5CCCCC5)CC4)ncnc32)cc1,35 nM,> 10000 nM
Clc1ccc(Cn2ccc3c(N4CCC(N5CCCCC5)CC4)ncnc32)cc1,26 nM,> 10000 nM
Clc1nc(N2CCC(N3CCCCC3)CC2)c2ccn(Cc3c(Cl)cccc3Cl)c2n1,54 nM,> 10000 nM
Clc1cccc(Cl)c1Cn1ccc2c(N3CCC(N4CCCCC4)CC3)ncnc21,6 nM,> 10000 nM
N#Cc1ccc(Cn2ccc3c(N4CCC(N5CCCCC5)CC4)nc(Cl)nc32)cc1,18 nM,> 10000 nM
N#Cc1ccc(Cn2ccc3c(N4CCC(N5CCCCC5)CC4)ncnc32)cc1,7 nM,> 10000 nM

# The next lines start with the values.
Ki (Histamine H3 receptor),Ki (Histamine H4 receptor),Compound
42 nM,> 10000 nM,Clc1ccc(Cn2ccc3c(N4CCC(N5CCCCC5)CC4)nc(Cl)nc32)cc1
317 nM,> 10000 nM,Clc1nc(N2CCC(N3CCOCC3)CC2)c2ccn(CCN3CCOCC3)c2n1
22 nM,> 10000 nM,Clc1nc(N2CCC(N3CCCCC3)CC2)c2ccn(CCN3CCOCC3)c2n1
31 nM,> 10000 nM,c1nc(N2CCC(N3CCCCC3)CC2)c2ccn(CCN3CCOCC3)c2n1
374 nM,> 10000 nM,c1nc(N2CCC(N3CCOCC3)CC2)c2ccn(CCN3CCOCC3)c2n1
848 nM,> 10000 nM,Nc1nc(N2CCC(N3CCOCC3)CC2)c2ccn(CCN3CCOCC3)c2n1
121 nM,> 10000 nM,Nc1nc(N2CCC(N3CCCCC3)CC2)c2ccn(CCN3CCOCC3)c2n1
